Values after ≈ are worked out from the molar mass of the structure shown. Active and inactive are the calls of the source. The rule behind the calls is not given here.

Format in all cases: functional
Test [1] has as its system Staphylococcus aureus. Briefly: Antibacterial activity against Staphylococcus aureus ATCC 29213 after 24 hrs by broth microdilution method. The note with it: ATCC 29213, 24 h. The procedure, abridged:
(§1)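 MIC (lowest concentration preventing growth) determined per CLSI specifications, with fosfomycin, ceftriaxone, ciprofloxacin and chloramphenicol run as reference drugs; S. aureus ATCC 29213 used as quality-control strain.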
(In general: Dilution methods test growth across graded concentrations, often in twofold steps.)

For test [2], the system named is Staphylococcus aureus. Briefly: Bactericidal activity against Staphylococcus aureus ATCC 29213 after 24 hrs by CFU counting assay. The conditions noted are these: ATCC 29213, 24 h. The procedure, abridged:
(§2)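 MBC (lowest concentration killing the pathogen) determined per CLSI specifications, with fosfomycin, ceftriaxone, ciprofloxacin and chloramphenicol run as reference drugs; S. aureus ATCC 29213 used as quality-control strain.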

Test [3] deals with Bacillus cereus. The experiment in a line: Antibacterial activity against Bacillus cereus ATCC 11778 after 24 hrs by broth microdilution method. The conditions noted are these: ATCC 11778, 24 h. The procedure, abridged:
as §1

The subject of test [4] is Escherichia coli. Briefly: Antibacterial activity against multidrug-resistant Escherichia coli BW54 after 24 hrs by broth microdilution method. The conditions noted are these: BW54, 24 h. The method in brief: as §1
Test [5] relates to Stenotrophomonas maltophilia. The experiment in a line: Bactericidal activity against multidrug-resistant Stenotrophomonas maltophilia D457R after 24 hrs by CFU counting assay. The method in brief: as §2
The subject of test [6] is Escherichia coli. The experiment in a line: Antibacterial activity against ESBL-producing Escherichia coli BW55 after 24 hrs by broth microdilution method. The note with it: BW55, 24 h. The method in brief: as §1
In test [7] the test system is Escherichia coli. Briefly: Bactericidal activity against multidrug-resistant Escherichia coli BW54 after 24 hrs by CFU counting assay. The note with it: BW54, 24 h. The procedure, abridged:
as §2

Test [8] deals with Acinetobacter haemolyticus. Briefly: Bactericidal activity against vancomycin-resistant Acinetobacter haemolyticus BW62 after 24 hrs by CFU counting assay. The conditions noted are these: BW62, 24 h. The procedure, abridged: as §2
The test system of test [9] is Escherichia coli. The experiment in a line: Bactericidal activity against ESBL-producing Escherichia coli BW55 after 24 hrs by CFU counting assay. The conditions noted are these: BW55, 24 h. The method in brief: as §2
The test system of test [10] is Staphylococcus aureus. Briefly: Bactericidal activity against methicillin-resistant Staphylococcus aureus BW61 after 24 hrs by CFU counting assay. The conditions noted are these: BW61, 24 h. The method in brief:
as §2

For test [11], the system named is Pseudomonas aeruginosa. The experiment in a line: Antibacterial activity against multidrug-resistant Pseudomonas aeruginosa PAO1 after 24 hrs by broth microdilution method. The note with it: PAO1, 24 h. The method in brief: as §1
The subject of test [12] is Acinetobacter haemolyticus. The experiment in a line: Antibacterial activity against vancomycin-resistant Acinetobacter haemolyticus BW62 after 24 hrs by broth microdilution method. The conditions noted are these: BW62, 24 h. The method in brief: as §1
The subject of test [13] is Bacillus cereus. The experiment in a line: Bactericidal activity against Bacillus cereus ATCC 11778 after 24 hrs by CFU counting assay. The conditions noted are these: ATCC 11778, 24 h. The procedure, abridged:
as §2

The subject of test [14] is Stenotrophomonas maltophilia. Briefly: Antibacterial activity against multidrug-resistant Stenotrophomonas maltophilia D457R after 24 hrs by broth microdilution method. The procedure, abridged:
as §1

Test [15] relates to Staphylococcus aureus. Briefly: Antibacterial activity against methicillin-resistant Staphylococcus aureus BW61 after 24 hrs by broth microdilution method. The note with it: BW61, 24 h. The method in brief: as §1
Test [16] concerns Pseudomonas aeruginosa. The experiment in a line: Bactericidal activity against multidrug-resistant Pseudomonas aeruginosa PAO1 after 24 hrs by CFU counting assay. The conditions noted are these: PAO1, 24 h. The method in brief: as §2
The subject of test [17] is Escherichia coli. Briefly: Antibacterial activity against ESBL-producing Escherichia coli BW55 at 10 ug by disc diffusion method. For orientation: A growth-free zone around the sample is the usual read-out of agar diffusion tests.
Test [18] concerns Pseudomonas aeruginosa. The experiment in a line: Antibacterial activity against multidrug-resistant Pseudomonas aeruginosa PAO1 at 10 ug by disc diffusion method.
Test [19] relates to Bacillus cereus. Briefly: Antibacterial activity against Bacillus cereus ATCC 11778 at 10 ug by disc diffusion method.
In test [20] the test system is Acinetobacter haemolyticus. The experiment in a line: Antibacterial activity against vancomycin-resistant Acinetobacter haemolyticus BW62 at 10 ug by disc diffusion method.
For test [21], the system named is Staphylococcus aureus. Briefly: Antibacterial activity against Staphylococcus aureus ATCC 29213 at 10 ug by disc diffusion method.
Test [22] concerns Stenotrophomonas maltophilia. Briefly: Antibacterial activity against multidrug-resistant Stenotrophomonas maltophilia D457R at 10 ug by disc diffusion method.
Test [23] has as its system Escherichia coli. The experiment in a line: Antibacterial activity against multidrug-resistant Escherichia coli BW54 at 10 ug by disc diffusion method.

In general, MIC refers to the least concentration at which growth counts as inhibited. High values mean a need for much substance, low ones inhibition by little substance. Usually MBC stands for the lowest tested concentration that kills the bacteria rather than only halting them. Regarding `C[C@@H]1O[C@@H]1P(=O)(O)O` [FOSFOMYCIN], the MIC in the test with Staphylococcus aureus [1] was 8 mg/L (≈ 57.9 µM); in the test on Bacillus cereus [3] it was 32 mg/L (≈ 232 µM); against Escherichia coli [4], 32 mg/L (≈ 232 µM); against Escherichia coli [6] it was 32 mg/L (≈ 232 µM); with Pseudomonas aeruginosa [11] it was 64 mg/L (≈ 464 µM); in test [12], 128 mg/L (≈ 927 µM). In addition, the figures for the minimal inhibitory concentration (MIC) (in [14]; against Staphylococcus aureus [15]) were 256 mg/L (≈ 1850 µM) and 64 mg/L (≈ 464 µM), respectively. Also, the MBC with Staphylococcus aureus [2] turned out to be 64 mg/L (≈ 464 µM); in [5] it was 256 mg/L (≈ 1850 µM); against Escherichia coli [7], 32 mg/L (≈ 232 µM); in test [8], 128 mg/L (≈ 927 µM); against Escherichia coli [9], 128 mg/L (≈ 927 µM); in the test with Staphylococcus aureus [10], 32 mg/L (≈ 232 µM). The MBC stood at 32 mg/L (≈ 232 µM) in the test on Bacillus cereus [13] and 64 mg/L (≈ 464 µM) against Pseudomonas aeruginosa [16].

As for `O=P(Oc1ccccc1)(Oc1ccccc1)[C@@]1(O)CCC[C@@H]1Cl` (mixture of isomers), the MIC against Staphylococcus aureus [1] stood at 256 mg/L; against Bacillus cereus [3], 128 mg/L; with Escherichia coli [4], 128 mg/L; in the test with Escherichia coli [6], 128 mg/L; in the test on Pseudomonas aeruginosa [11], 256 mg/L; in [12], 128 mg/L. The MIC in test [14] came to 128 mg/L; against Staphylococcus aureus [15], 256 mg/L. For the same compound, the MBC was ≥ 256 mg/L against Staphylococcus aureus [2]; 256 mg/L in test [5]; 256 mg/L against Escherichia coli [7]; 256 mg/L in [8]; 256 mg/L against Escherichia coli [9]; ≥ 256 mg/L in the test on Staphylococcus aureus [10]. The MBC in the test with Bacillus cereus [13] and against Pseudomonas aeruginosa [16] was 256 mg/L each time. The outcome (in the test with Escherichia coli [17]; in the test on Pseudomonas aeruginosa [18]; in the test with Bacillus cereus [19]; in test [20]; in [22]; in the test with Escherichia coli [23]) was inactive. Further, the zone of inhibition at 10 µg/disc with Staphylococcus aureus [21] (read-out: IZ) was found to be 8 mm.

For the compound `CC1(C)COP(=O)([C@@](C)(O)CCl)OC1`, the result (in the test on Escherichia coli [17]; in the test with Pseudomonas aeruginosa [18]; in the test with Bacillus cereus [19]; in test [20]; in the test on Staphylococcus aureus [21]; in test [22]) was inactive. Besides, the outcome in the test with Escherichia coli [23] was inactive.

Regarding `CO/N=C(\C(=O)N[C@@H]1C(=O)N2C(C(=O)O)=C(CSc3nc(=O)c(O)nn3C)CS[C@H]12)c1csc(N)n1` [CEFTRIAXONE], the MIC against Staphylococcus aureus [1] is 4 mg/L (≈ 7.21 µM); in the test with Bacillus cereus [3], 32 mg/L (≈ 57.7 µM); against Escherichia coli [4] it was ≤ 0.5 mg/L; in the test with Escherichia coli [6], 32 mg/L (≈ 57.7 µM); against Pseudomonas aeruginosa [11] it was 128 mg/L (≈ 231 µM); in test [12] it was 4 mg/L (≈ 7.21 µM). Besides, the minimal inhibitory concentration (MIC) stood at 64 mg/L (≈ 115 µM) in test [14] and 4 mg/L (≈ 7.21 µM) against Staphylococcus aureus [15]. Moreover, the MBC against Staphylococcus aureus [2] came to 4 mg/L (≈ 7.21 µM); in test [5] it was 128 mg/L (≈ 231 µM); against Escherichia coli [7], 0.5 mg/L (≈ 0.902 µM); in test [8], 4 mg/L (≈ 7.21 µM); with Escherichia coli [9] it was 64 mg/L (≈ 115 µM); against Staphylococcus aureus [10], 4 mg/L (≈ 7.21 µM). Further, the MBC was found to be 64 mg/L (≈ 115 µM) against Bacillus cereus [13] and 128 mg/L (≈ 231 µM) against Pseudomonas aeruginosa [16].

In the case of `CC1(C)COP(=O)([C@@](O)(CCl)c2ccccc2)OC1`, the result (in the test on Escherichia coli [17]; in test [20]; in the test with Staphylococcus aureus [21]; in test [22]; in the test on Escherichia coli [23]) was inactive. The zone of inhibition at 10 µg/disc was determined as 6 mm with Pseudomonas aeruginosa [18] (read-out: IZ) and 7 mm in the test on Bacillus cereus [19] (read-out: IZ).

`O=C(O)c1cn(C2CC2)c2cc(N3CCNCC3)c(F)cc2c1=O` [CIPROFLOXACIN]: the MIC (against Staphylococcus aureus [1]; with Bacillus cereus [3]; in the test on Pseudomonas aeruginosa [11]; in test [12]; in test [14]; against Staphylococcus aureus [15]) was 4 mg/L (≈ 12.1 µM) throughout. The MBC with Staphylococcus aureus [2] came to 4 mg/L (≈ 12.1 µM); in [5], 256 mg/L (≈ 773 µM); in the test on Escherichia coli [7], 4 mg/L (≈ 12.1 µM); in test [8], 4 mg/L (≈ 12.1 µM); against Escherichia coli [9], 1 mg/L (≈ 3.02 µM); with Staphylococcus aureus [10] it was 4 mg/L (≈ 12.1 µM). Also, the MBC in the test on Bacillus cereus [13] and with Pseudomonas aeruginosa [16] was 4 mg/L (≈ 12.1 µM) in each case.

(Values after ChEMBL document CHEMBL3098034, “Synthesis and biological evaluation of α-hydroxyalkylphosphonates as new antimicrobial agents” (Bioorg Med Chem Lett, 2014).)
